Reference: ChEMBL document CHEMBL5038571, “Design and Synthesis of EZH2-Based PROTACs to Degrade the PRC2 Complex for Targeting the Noncatalytic Activity of EZH2” (J Med Chem, 2021)
The source made the active and inactive calls. The calls are words filed in the database; no cut-off is given here.

Tests used:
[1] = biological target: T1, Protein cereblon/Histone-lysine N-methyltransferase EZH2 (Homo sapiens) (UniProt Q15910+Q96SW2); assay: PROTAC activity at CRBN E3 ligase/EZH2 in PRC2 complex in human WSUDLCL2 cells assessed as induction of SUZ12 degradation at 1 uM incubated for 48 hrs by Western blot analysis relative to control; assay type: cell-based
How it was run: (§1)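 WSU-DLCL-2 cells treated 48 h (1 μM for the single-concentration screen), lysed; SDS-PAGE, nitrocellulose transfer, 5% milk block, primary antibody 4 °C overnight, chemiluminescence. Bands quantified by densitometry, normalized to GAPDH, expressed relative to DMSO-treated cells; mean ± SD of three independent experiments, t-test.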

[2] = biological target: T1, Protein cereblon/Histone-lysine N-methyltransferase EZH2 (Homo sapiens); assay: PROTAC activity at CRBN E3 ligase/EZH2 in PRC2 complex in human WSUDLCL2 cells assessed as induction of EZH2 degradation incubated for 48 hrs by Western blot analysis; assay type: cell-based; conditions: dose 1-10 µM; how it was run: as §1
[3] = biological target: T1, Protein cereblon/Histone-lysine N-methyltransferase EZH2 (Homo sapiens); assay: PROTAC activity at CRBN E3 ligase/EZH2 in PRC2 complex in human WSUDLCL2 cells assessed as induction of EZH2 degradation at 10 uM incubated for 48 hrs by Western blot analysis; assay type: cell-based
WSUDLCL2 [4] = assay: Inhibition of PRC2 in human WSUDLCL2 cells assessed as suppression H3K27 dimethylation incubated for 48 hrs by Western blot analysis; assay type: cell-based
How it was run: (§2)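 Lysates run on SDS-PAGE and transferred to nitrocellulose. Membranes blocked with 5% skim milk for 2 h, primary antibody applied overnight at 4 °C, then secondary antibody and chemiluminescent detection of histone H3 methylation marks.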

WSUDLCL2 [5] = assay: Inhibition of PRC2 in human WSUDLCL2 cells assessed as suppression H3K27 dimethylation at 10 uM incubated for 48 hrs by Western blot analysis; assay type: cell-based; how it was run: as §2
WSUDLCL2 [6] = assay: Effect on Histone H3 methylation in human WSUDLCL2 cells assessed as reduction in H3K27me1 levels at upto 10 uM incubated for 48 hrs by Western blot analysis; assay type: functional, cell-based; conditions: dose microM <=10, time 48.0 hrs; how it was run: as §2
[7] = biological target: T1, Protein cereblon/Histone-lysine N-methyltransferase EZH2 (Homo sapiens); assay: PROTAC activity at CRBN E3 ligase/EZH2 in PRC2 complex in human SU-DHL-6 cells assessed as induction of SUZ12 degradation by measuring reduction in SUZ12 protein level at 1 uM incubated for 48 hrs by Western blot analysis; assay type: cell-based
How it was run: (§3)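 Cells cultured in DMEM or RPMI 1640 with 10% FBS and 1% penicillin-streptomycin, 37 °C, 5% CO2; exposed to 1 μM compound for 48 h. Lysates run on SDS-PAGE and transferred to nitrocellulose. Blocked 2 h in 5% skim milk, primary antibody overnight at 4 °C, then secondary antibody. Chemiluminescent detection of PRC2 subunits and H3K27me3.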

[8] = biological target: T1, Protein cereblon/Histone-lysine N-methyltransferase EZH2 (Homo sapiens); assay: PROTAC activity at CRBN E3 ligase/EZH2 in PRC2 complex in human DU-145 cells assessed as reduction in H3K27me3 level at 1 uM incubated for 48 hrs by Western blot analysis; assay type: cell-based
How it was run: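 Cancer cell lines exposed to 1 μM compound for 48 h. Lysates immunoblotted (SDS-PAGE, nitrocellulose, 5% milk block, primary antibody overnight at 4 °C) for EZH2, SUZ12, EED, RbAp48 and H3K27me3. Bands quantified by densitometry and normalized to GAPDH.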

[9] = biological target: T1, Protein cereblon/Histone-lysine N-methyltransferase EZH2 (Homo sapiens); assay: PROTAC activity at CRBN E3 ligase/EZH2 in PRC2 complex in human SK-OV-3 cells assessed as induction of RpAb48 degradation by measuring reduction in RpAb48 protein level at 1 uM incubated for 48 hrs by Western blot analysis; assay type: cell-based; how it was run: as §3
[10] = biological target: T1, Protein cereblon/Histone-lysine N-methyltransferase EZH2 (Homo sapiens); assay: PROTAC activity at CRBN E3 ligase/EZH2 in PRC2 complex in human WSUDLCL2 cells assessed as effect on SUZ12 mRNA expression at 1 uM incubated for 48 hrs by RT-qPCR analysis; assay type: cell-based
How it was run: (§4)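 WSU-DLCL-2 cells treated 48 h with 1 μM compound. Total RNA extracted with Trizol and reverse-transcribed. SYBR qPCR run as 95 °C 30 s, then 40 cycles of 95 °C 6 s and 60 °C 20 s. PRC2 subunit mRNA normalized to the DMSO-treated group; mean SD, t-test.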

[11] = biological target: T1, Protein cereblon/Histone-lysine N-methyltransferase EZH2 (Homo sapiens); assay: PROTAC activity at CRBN E3 ligase/EZH2 in PRC2 complex in human WSUDLCL2 cells assessed as effect on EED mRNA expression at 1 uM incubated for 48 hrs by RT-qPCR analysis; assay type: cell-based; how it was run: as §4
[12] = biological target: T1, Protein cereblon/Histone-lysine N-methyltransferase EZH2 (Homo sapiens); assay: PROTAC activity at CRBN E3 ligase/EZH2 in PRC2 complex in human WSUDLCL2 cells assessed as effect on RbAp48 mRNA expression at 1 uM incubated for 48 hrs by RT-qPCR analysis; assay type: cell-based; how it was run: as §4
[13] = biological target: T1, Protein cereblon/Histone-lysine N-methyltransferase EZH2 (Homo sapiens); assay: PROTAC activity at CRBN E3 ligase/EZH2 in PRC2 complex in human WSUDLCL2 cells assessed as downregulation of EED expression at 1 uM pretreated with MG-132 for 4 hrs followed by compound addition and measured after 48 hrs by Western blot analysis; assay type: cell-based
How it was run: (§5)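 WSU-DLCL-2 cells pretreated 4 h with the named inhibitor, then compound added and incubated a further 48 h. EZH2, SUZ12, EED and RbAp48 measured by western blot (nitrocellulose transfer, skim-milk block, primary antibody overnight at 4 °C, chemiluminescent detection).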

[14] = biological target: T1, Protein cereblon/Histone-lysine N-methyltransferase EZH2 (Homo sapiens); assay: PROTAC activity at CRBN E3 ligase/EZH2 in PRC2 complex in human WSUDLCL2 cells assessed as downregulation of RbAp48 expression at 1 uM pretreated with GSK126 for 4 hrs followed by compound addition and measured after 48 hrs by Western blot analysis; assay type: cell-based; how it was run: as §5
Pfeiffer [15] = assay: Upregulation of ADRB2 mRNA expression in human Pfeiffer cells at 1 uM incubated for 48 hrs by qRT-PCR analysis; assay type: functional, cell-based
How it was run: (§6)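 WSU-DLCL-2 or Pfeiffer cells treated 48 h. Trizol RNA extraction, reverse transcription, SYBR qPCR (95 °C 30 s; 40 cycles of 95 °C 6 s, 60 °C 20 s). mRNA normalized to DMSO-treated cells; mean ± SD of three independent experiments, t-test.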

Pfeiffer [16] = assay: Upregulation of TXINP mRNA expression in human Pfeiffer cells at 1 uM incubated for 48 hrs by qRT-PCR analysis; assay type: functional, cell-based; how it was run: as §6
[17] = biological target: T1, Protein cereblon/Histone-lysine N-methyltransferase EZH2 (Homo sapiens); assay: PROTAC activity at CRBN E3 ligase/EZH2 in PRC2 complex in human WSUDLCL2 cells assessed as downregulation of SUZ12 expression at 1 uM pretreated with MLN4924 for 4 hrs followed by compound addition and measured after 48 hrs by Western blot analysis; assay type: cell-based; how it was run: as §5
[18] = biological target: T1, Protein cereblon/Histone-lysine N-methyltransferase EZH2 (Homo sapiens); assay: PROTAC activity at CRBN E3 ligase/EZH2 in PRC2 complex in human WSUDLCL2 cells assessed as downregulation of SUZ12 expression at 1 uM pretreated with EPZ6438 for 4 hrs followed by compound addition and measured after 48 hrs by Western blot analysis; assay type: cell-based; how it was run: as §5
MDA-MB-468 = assay: Downregulation of CENPK mRNA expression in human MDA-MB-468 cells at 10 uM incubated for 48 hrs by qRT-PCR analysis; assay type: functional, cell-based
How it was run: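 Cells treated 48 h. Total RNA extracted with Trizol, reverse-transcribed, and SYBR RT-qPCR run: 95 °C 30 s, then 40 cycles of 95 °C 6 s and 60 °C 20 s. mRNA normalized to the DMSO-treated group. Mean SD of three independent experiments, t-test versus DMSO.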

T1 sequence (Q15910 whole entry, looked up): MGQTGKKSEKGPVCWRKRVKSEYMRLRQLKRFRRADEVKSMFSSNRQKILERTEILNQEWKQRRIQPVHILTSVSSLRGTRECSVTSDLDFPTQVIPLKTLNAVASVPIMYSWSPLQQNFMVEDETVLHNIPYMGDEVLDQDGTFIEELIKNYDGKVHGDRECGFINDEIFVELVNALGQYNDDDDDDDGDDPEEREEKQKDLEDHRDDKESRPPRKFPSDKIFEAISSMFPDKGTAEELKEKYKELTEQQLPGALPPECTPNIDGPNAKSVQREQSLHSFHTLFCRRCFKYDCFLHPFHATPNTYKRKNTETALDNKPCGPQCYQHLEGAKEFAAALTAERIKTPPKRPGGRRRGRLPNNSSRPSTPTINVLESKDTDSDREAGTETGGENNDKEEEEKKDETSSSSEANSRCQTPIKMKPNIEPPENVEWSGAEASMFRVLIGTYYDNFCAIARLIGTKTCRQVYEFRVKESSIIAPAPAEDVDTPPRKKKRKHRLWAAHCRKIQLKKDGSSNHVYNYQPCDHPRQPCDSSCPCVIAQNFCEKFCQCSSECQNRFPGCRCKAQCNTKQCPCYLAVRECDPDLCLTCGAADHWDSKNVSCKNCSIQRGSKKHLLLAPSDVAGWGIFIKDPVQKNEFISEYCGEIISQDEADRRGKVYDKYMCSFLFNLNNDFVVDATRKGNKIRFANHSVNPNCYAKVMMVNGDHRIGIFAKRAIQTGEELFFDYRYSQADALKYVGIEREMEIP
T1 sequence (Q96SW2 whole entry, looked up): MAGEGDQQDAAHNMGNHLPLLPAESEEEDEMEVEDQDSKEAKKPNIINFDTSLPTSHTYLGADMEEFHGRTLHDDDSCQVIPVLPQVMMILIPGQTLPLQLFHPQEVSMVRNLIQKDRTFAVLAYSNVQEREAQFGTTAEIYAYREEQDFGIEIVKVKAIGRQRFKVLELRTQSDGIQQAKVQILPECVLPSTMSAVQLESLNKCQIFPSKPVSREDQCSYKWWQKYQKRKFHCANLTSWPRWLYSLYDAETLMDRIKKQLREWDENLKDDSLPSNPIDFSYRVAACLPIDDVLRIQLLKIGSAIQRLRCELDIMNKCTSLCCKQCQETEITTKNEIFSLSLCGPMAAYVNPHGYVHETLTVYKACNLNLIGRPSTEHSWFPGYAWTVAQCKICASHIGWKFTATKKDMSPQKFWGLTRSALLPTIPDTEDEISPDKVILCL

- Activity [1]: 81%
- Activity [2]: Dose-Dependent Effect
- Activity [3]: inactive
- Activity [7]: Active
- Activity [8]: Active
- Activity [9]: Active
- Activity [10]: inactive
- Activity [11]: inactive
- Activity [12]: inactive
- Activity [13]: inactive
- Activity [14]: inactive
- Activity [17]: inactive
- Activity [18]: inactive
SMILES: CCN(c1cc(-c2ccc(CN3CCN(CCCCCCCOc4cccc5c4C(=O)N(C4CCC(=O)NC4=O)C5=O)CC3)cc2)cc(C(=O)NCc2c(C)cc(C)[nH]c2=O)c1C)C1CCOCC1 (centres undefined)
- inhibition (WSUDLCL2 [4]): Dose-Dependent Effect
- inhibition (WSUDLCL2 [5]): Active
- Activity (WSUDLCL2 [6]): inactive
- Activity (Pfeiffer [15]): Active
- Activity (Pfeiffer [16]): inactive
- Activity (MDA-MB-468): Active
